From ChEMBL document CHEMBL4732168, “Dihydroquinazolines enhance 20S proteasome activity and induce degradation of α-synuclein, an intrinsically disordered protein associated with neurodegeneration” (Bioorg Med Chem Lett, 2021)

Tests used:
Type in all cases: protein-complex assay
[1] = target: T1, 20S proteasome (Homo sapiens) (UniProt P49721+P20618+P28074+P28062+P28065+P28072+P25786+P25787+P25788+P25789+P28066+P60900+O14818+Q8TAA3+P40306+A5LHX3+P49720+P28070+Q99436); experiment: (§1) Activation of human 20S proteosome assessed as increase in 7-amino-4-methylcoumarin release at 30 uM using mixture of chymotrypsin-like Suc-LLVY-AMC, trypsin-like Boc-LRR-AMC and caspase-like Z-LLE-AM fluorogenic peptides as substrates preincubated for 15 mins followed by substrate mixture addition and measured for 1 hr by fluorescence assay relative to control; settings: filed as activator, time 75.0 min
Procedure, shortened: (§2)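 Purified human 20S proteasome pre-incubated 15 min at 37°C with compound (3, 10 or 30 μM) or DMSO vehicle. Substrate mix then added: Suc-LLVY-AMC, Boc-LRR-AMC and Z-LLE-AMC, 13.3 μM each. AMC fluorescence followed over 1 h. Fold increase in activity calculated against untreated 20S.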

[2] = target: T1, 20S proteasome (Homo sapiens); experiment: Activation of human 20S proteosome assessed as fold increase in proteosome activity at 2 uM using mixture of chymotrypsin-like Suc-LLVY-AMC, trypsin-like Boc-LRR-AMC and caspase-like Z-LLE-AM fluorogenic peptides as substrates by fluorescence assay relative to control; settings: filed as activator
[3] = target: T1, 20S proteasome (Homo sapiens); experiment: Activation of human 20S proteosome assessed as concentration required to cause double the proteosome activity using chymotrypsin-like Suc-LLVY-AMC fluorogenic peptide as substrate; settings: filed as activator
Procedure, shortened: (§3)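 Human 20S proteasome activity measured by AMC fluorescence over time. Each fluorogenic substrate (CT-L Suc-LLVY-AMC, Tryp-L Boc-LRR-AMC, Casp-L Z-LLE-AMC) tested alone and as an equal-amount mixture. Six-point compound titration, 1.25–40 μM, run in triplicate. AC200, the concentration that doubles 20S activity, derived from the concentration-response curves.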

[4] = target: T1, 20S proteasome (Homo sapiens); experiment: Activation of human 20S proteosome assessed as concentration required to cause double the proteosome activity using caspase-like Z-LLE-AM fluorogenic peptide as substrate; settings: filed as activator; procedure, shortened: as §3
[5] = target: T1, 20S proteasome (Homo sapiens); experiment: as §1, with “3” for “30”; settings: filed as activator, time 75.0 min; procedure, shortened: as §2
[6] = target: T1, 20S proteasome (Homo sapiens); experiment: Activation of human 20S proteosome assessed as fold increase in proteosome activity at 5 uM using trypsin-like Boc-LRR-AMC fluorogenic peptide as substrate by fluorescence assay relative to control; settings: filed as activator
[7] = target: T1, 20S proteasome (Homo sapiens); experiment: Activation of human 20S proteosome assessed as concentration required to cause double the proteosome activity using chymotrypsin-like Suc-LLVY-AMC, trypsin-like Boc-LRR-AMC and caspase-like Z-LLE-AM fluorogenic peptides as substrates; settings: filed as activator; procedure, shortened: as §3
[8] = target: T1, 20S proteasome (Homo sapiens); experiment: Activation of human 20S proteosome assessed as concentration required to cause double the proteosome activity using trypsin-like Boc-LRR-AMC fluorogenic peptide as substrate; settings: filed as activator; procedure, shortened: as §3
[9] = target: T1, 20S proteasome (Homo sapiens); experiment: Activation of human 20S proteosome assessed as fold increase in proteosome activity at 5.6 uM using caspase-like Z-LLE-AM fluorogenic peptide as substrate by fluorescence assay relative to control; settings: filed as activator
[10] = target: T1, 20S proteasome (Homo sapiens); experiment: Activation of human 20S proteosome assessed as fold increase in proteosome activity at 12.9 uM using chymotrypsin-like Suc-LLVY-AMC fluorogenic peptide as substrate by fluorescence assay relative to control; settings: filed as activator
[11] = target: T1, 20S proteasome (Homo sapiens); experiment: Activation of human 20S proteosome assessed as fold increase in proteosome activity at 2.3 uM using mixture of chymotrypsin-like Suc-LLVY-AMC, trypsin-like Boc-LRR-AMC and caspase-like Z-LLE-AM fluorogenic peptides as substrates by fluorescence assay relative to control; settings: filed as activator
[12] = target: T1, 20S proteasome (Homo sapiens); experiment: Activation of human 20S proteosome assessed as fold increase in proteosome activity at 5.8 uM using caspase-like Z-LLE-AM fluorogenic peptide as substrate by fluorescence assay relative to control; settings: filed as activator
[13] = target: T1, 20S proteasome (Homo sapiens); experiment: Activation of human 20S proteosome assessed as fold increase in proteosome activity at 8.1 uM using chymotrypsin-like Suc-LLVY-AMC fluorogenic peptide as substrate by fluorescence assay relative to control; settings: filed as activator
[14] = target: T1, 20S proteasome (Homo sapiens); experiment: Activation of human 20S proteosome assessed as fold increase in proteosome activity at 2.5 uM using trypsin-like Boc-LRR-AMC fluorogenic peptide as substrate by fluorescence assay relative to control; settings: filed as activator
[15] = target: T1, 20S proteasome (Homo sapiens); experiment: Activation of human 20S proteosome assessed as fold increase in proteosome activity at 1.3 uM using mixture of chymotrypsin-like Suc-LLVY-AMC, trypsin-like Boc-LRR-AMC and caspase-like Z-LLE-AM fluorogenic peptides as substrates by fluorescence assay relative to control; settings: filed as activator
[16] = target: T1, 20S proteasome (Homo sapiens); experiment: Activation of human 20S proteosome assessed as fold increase in proteosome activity at 1.7 uM using trypsin-like Boc-LRR-AMC fluorogenic peptide as substrate by fluorescence assay relative to control; settings: filed as activator
[17] = target: T1, 20S proteasome (Homo sapiens); experiment: Activation of human 20S proteosome assessed as fold increase in proteosome activity at 2.8 uM using caspase-like Z-LLE-AM fluorogenic peptide as substrate by fluorescence assay relative to control; settings: filed as activator
[18] = target: T1, 20S proteasome (Homo sapiens); experiment: Induction of human 20S proteosome mediated human alpha-synuclein degradation; settings: filed as activator, dose 0.5-10 µM
Procedure, shortened: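 Compound pre-incubated with purified human 20S proteasome. Pure human α-synuclein then added and the mix incubated 4 h. Digests resolved and silver stained. α-Synuclein bands quantified using 20S proteasome subunits as loading control, n=3.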

[19] = target: T1, 20S proteasome (Homo sapiens); experiment: Activation of human 20S proteosome assessed as fold increase in proteosome activity at 10.5 uM using chymotrypsin-like Suc-LLVY-AMC fluorogenic peptide as substrate by fluorescence assay relative to control; settings: filed as activator

Compound: COc1ccc2c(c1)N=C(C1CCCCC1)N(Cc1ccccc1)C2c1ccccc1 (configuration not stated)
- fold change (FC) [1]: 6.5

Compound: COc1ccc2c(c1)N=C(C)N(Cc1ccccc1)C2c1ccccc1 (configuration not stated)
- fold change (FC) [1]: 1.8

Compound: Cc1ccc2c(c1)N=C(c1ccccc1)N(Cc1ccccc1)C2c1ccccc1 (configuration not stated)
- fold change (FC) [1]: 8.1

Compound: COc1ccc2c(c1)N=C(c1ccccc1)N(Cc1ccccc1)C2c1ccccc1 (configuration not stated)
- fold change (FC) [2]: 10.1
- AC200 [3]: 12.9 µM
- AC200 [4]: 5.6 µM
- Activity [5]: > 200%
- fold change (FC) [1]: 7.9
- fold change (FC) [6]: 11.7
- AC200 [7]: 2 µM
- AC200 [8]: 5 µM
- fold change (FC) [9]: 13.4
- fold change (FC) [10]: 5.6

Compound: CCCCCC1=Nc2cc(OC)ccc2C(c2ccccc2)N1Cc1ccccc1 (configuration not stated)
- fold change (FC) [1]: 2.8

Compound: CCCCCCN1C(c2ccccc2)=Nc2cc(OC)ccc2C1c1ccccc1 (configuration not stated)
- fold change (FC) [1]: 1.6

Compound: COc1ccc2c(c1)N=C(c1ccccc1)N(C1CCCCC1)C2c1ccccc1 (configuration not stated)
- fold change (FC) [1]: 6.7

Compound: COc1ccc2c(c1)N=C(c1ccccc1)N(Cc1ccccn1)C2c1ccccc1 (configuration not stated)
- fold change (FC) [1]: 2

Compound: CCCCCc1ccc2c(c1)N=C(c1ccccc1)N(Cc1ccccc1)C2c1ccccc1 (configuration not stated)
- fold change (FC) [1]: 2.8

Compound: COc1ccc2c(c1)N=C(c1ccccc1)N(CC1CCCCC1)C2c1ccccc1 (configuration not stated)
- fold change (FC) [1]: 8.2

Compound: COc1ccc2c(c1)N=C(C(C)C)N(Cc1ccccc1)C2c1ccccc1 (configuration not stated)
- fold change (FC) [1]: 2.3

Compound: COc1ccc2c(c1)N=C(c1ccccc1)N(c1ccccc1)C2c1ccccc1 (configuration not stated)
- fold change (FC) [11]: 11.1
- AC200 [3]: 8.1 µM
- AC200 [4]: 5.8 µM
- Activity [5]: > 200%
- fold change (FC) [12]: 15.3
- fold change (FC) [13]: 6.7
- fold change (FC) [14]: 15
- fold change (FC) [1]: 9.5
- AC200 [7]: 2.3 µM
- AC200 [8]: 2.5 µM

Compound: COc1ccc2c(c1)N=C(C1CC1)N(Cc1ccccc1)C2c1ccccc1 (configuration not stated)
- fold change (FC) [1]: 2.7

Compound: COc1ccc2c(c1)N=C(c1ccccc1)N(CCc1ccccn1)C2c1ccccc1 (configuration not stated)
- fold change (FC) [1]: 2.8

Compound: COc1ccc2c(c1)N=C(c1ccccc1)N(CC1CCOCC1)C2c1ccccc1 (configuration not stated)
- fold change (FC) [1]: 1.6

Compound: c1ccc(CN2C(c3ccccc3)=Nc3ccccc3C2c2ccccc2)cc1 (configuration not stated)
- fold change (FC) [1]: 4

Compound: COc1ccc2c(c1)N=C(c1ccccc1)N(C1CCN(C)CC1)C2c1ccccc1 (configuration not stated)
- fold change (FC) [1]: 1

Compound: COc1ccc2c(c1)N=C(c1ccccc1)N(CC1CCN(C)CC1)C2c1ccccc1 (configuration not stated)
- fold change (FC) [1]: 1.2

Compound: COc1ccc2c(c1)N=C(c1ccccc1)N(CC#N)C2c1ccccc1 (configuration not stated)
- fold change (FC) [1]: 2.7

Compound: COc1ccc2c(c1)N=C(c1ccccc1)N(c1cccc3cccnc13)C2c1ccccc1 (configuration not stated)
- fold change (FC) [1]: 5.3

Compound: COc1ccc2c(c1)N=C(c1ccccc1)N(C1CCN(Cc3ccccc3)CC1)C2c1ccccc1 (configuration not stated)
- fold change (FC) [15]: 5.5
- fold change (FC) [16]: 8.7
- fold change (FC) [17]: 10.6
- Activity [18]: Dose-dependent effect
- AC200 [3]: 10.5 µM
- AC200 [4]: 2.8 µM
- Activity [5]: > 200%
- fold change (FC) [19]: 3.8
- fold change (FC) [1]: 7
- AC200 [7]: 1.3 µM
- AC200 [8]: 1.7 µM

Compound: COc1ccc2c(c1)N=C(c1ccccc1)N(c1ccccn1)C2c1ccccc1 (configuration not stated)
- fold change (FC) [1]: 6.9

Compound: C=CCN1C(c2ccccc2)=Nc2cc(OC)ccc2C1c1ccccc1 (configuration not stated)
- fold change (FC) [1]: 2.3

Compound: COc1ccc2c(c1)N=C(c1ccccc1)N(c1cccnc1)C2c1ccccc1 (configuration not stated)
- fold change (FC) [1]: 5.9
